Molecules are shown by their SMILES. ≈ marks a conversion by molar mass, not a printed value.

We go through one compound from ChEMBL document CHEMBL4477235, “Evolution of a Novel, Orally Bioavailable Series of PI3Kδ Inhibitors from an Inhaled Lead for the Treatment of Respiratory Disease” (J Med Chem, 2016).

A short description of data set [1]: Kinetic solubility in phosphate buffered saline at pH 7.4 after 1 hr by chemiluminescent nitrogen detection method. Format: physicochemical. The conditions noted are these: read-out: Kinetic_solubility. The method, boiled down:
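The sample was then filtered, and the filtrate was quantified by calibrated flow-injection chemiluminescent nitrogen detection. Standard error was ±30 µM, and the upper limit was 500 µM from the 10 mM stock.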

Data set [2] in a line: Half life in Brown Norway rat acute OVA model of TH2-driven lung inflammation at 9 mg/kg, po pretreated for 30 mins followed by OVA challenge. In kind it is ADME, organism-based. The conditions noted are these: in vivo.
Data set [3] has as its target Tyrosine-protein kinase JAK3 (Homo sapiens, UniProt P52333). In words: Inhibition of JAK3 (unknown origin).
Data set [4] has as its target Tyrosine-protein kinase Lck (Homo sapiens, UniProt P06239). Nature of the data set: Inhibition of LCK (unknown origin).
The target in data set [5] is Inhibitor of nuclear factor kappa-B kinase subunit beta (Homo sapiens, UniProt O14920). Nature of the data set: Inhibition of IKK2 (unknown origin).
Data set [6] has as its target T1, Phosphatidylinositol 4,5-bisphosphate 3-kinase catalytic subunit delta isoform (Homo sapiens, UniProt O00329).
T1 sequence (O00329 whole entry): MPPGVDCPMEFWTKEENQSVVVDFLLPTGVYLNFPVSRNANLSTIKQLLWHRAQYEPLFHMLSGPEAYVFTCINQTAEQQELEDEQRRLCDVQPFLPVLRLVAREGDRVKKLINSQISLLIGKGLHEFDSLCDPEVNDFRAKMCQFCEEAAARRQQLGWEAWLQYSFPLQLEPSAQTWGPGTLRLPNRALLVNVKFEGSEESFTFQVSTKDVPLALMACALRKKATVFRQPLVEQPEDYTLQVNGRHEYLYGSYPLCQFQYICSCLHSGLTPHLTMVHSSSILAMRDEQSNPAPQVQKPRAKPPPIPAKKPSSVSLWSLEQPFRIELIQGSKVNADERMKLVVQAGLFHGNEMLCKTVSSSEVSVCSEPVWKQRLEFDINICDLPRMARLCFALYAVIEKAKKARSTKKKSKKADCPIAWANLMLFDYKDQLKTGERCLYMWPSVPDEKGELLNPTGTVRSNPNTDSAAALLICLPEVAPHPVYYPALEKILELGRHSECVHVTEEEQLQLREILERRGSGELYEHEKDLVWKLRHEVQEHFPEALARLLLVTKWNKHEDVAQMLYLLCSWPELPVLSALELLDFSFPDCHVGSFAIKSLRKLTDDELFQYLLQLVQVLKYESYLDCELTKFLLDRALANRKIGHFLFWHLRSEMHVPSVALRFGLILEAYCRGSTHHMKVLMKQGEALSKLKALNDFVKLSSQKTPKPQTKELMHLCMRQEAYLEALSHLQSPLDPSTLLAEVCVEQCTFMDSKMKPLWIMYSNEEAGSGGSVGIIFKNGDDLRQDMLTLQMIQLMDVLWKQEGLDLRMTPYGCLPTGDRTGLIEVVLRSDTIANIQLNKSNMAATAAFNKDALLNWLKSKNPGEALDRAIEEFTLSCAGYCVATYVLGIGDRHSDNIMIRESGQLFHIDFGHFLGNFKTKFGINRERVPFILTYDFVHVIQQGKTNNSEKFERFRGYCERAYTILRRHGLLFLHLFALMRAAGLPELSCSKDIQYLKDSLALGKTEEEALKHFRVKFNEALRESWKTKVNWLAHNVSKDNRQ

Tyrosine-protein kinase JAK3, sequence (P52333 whole entry): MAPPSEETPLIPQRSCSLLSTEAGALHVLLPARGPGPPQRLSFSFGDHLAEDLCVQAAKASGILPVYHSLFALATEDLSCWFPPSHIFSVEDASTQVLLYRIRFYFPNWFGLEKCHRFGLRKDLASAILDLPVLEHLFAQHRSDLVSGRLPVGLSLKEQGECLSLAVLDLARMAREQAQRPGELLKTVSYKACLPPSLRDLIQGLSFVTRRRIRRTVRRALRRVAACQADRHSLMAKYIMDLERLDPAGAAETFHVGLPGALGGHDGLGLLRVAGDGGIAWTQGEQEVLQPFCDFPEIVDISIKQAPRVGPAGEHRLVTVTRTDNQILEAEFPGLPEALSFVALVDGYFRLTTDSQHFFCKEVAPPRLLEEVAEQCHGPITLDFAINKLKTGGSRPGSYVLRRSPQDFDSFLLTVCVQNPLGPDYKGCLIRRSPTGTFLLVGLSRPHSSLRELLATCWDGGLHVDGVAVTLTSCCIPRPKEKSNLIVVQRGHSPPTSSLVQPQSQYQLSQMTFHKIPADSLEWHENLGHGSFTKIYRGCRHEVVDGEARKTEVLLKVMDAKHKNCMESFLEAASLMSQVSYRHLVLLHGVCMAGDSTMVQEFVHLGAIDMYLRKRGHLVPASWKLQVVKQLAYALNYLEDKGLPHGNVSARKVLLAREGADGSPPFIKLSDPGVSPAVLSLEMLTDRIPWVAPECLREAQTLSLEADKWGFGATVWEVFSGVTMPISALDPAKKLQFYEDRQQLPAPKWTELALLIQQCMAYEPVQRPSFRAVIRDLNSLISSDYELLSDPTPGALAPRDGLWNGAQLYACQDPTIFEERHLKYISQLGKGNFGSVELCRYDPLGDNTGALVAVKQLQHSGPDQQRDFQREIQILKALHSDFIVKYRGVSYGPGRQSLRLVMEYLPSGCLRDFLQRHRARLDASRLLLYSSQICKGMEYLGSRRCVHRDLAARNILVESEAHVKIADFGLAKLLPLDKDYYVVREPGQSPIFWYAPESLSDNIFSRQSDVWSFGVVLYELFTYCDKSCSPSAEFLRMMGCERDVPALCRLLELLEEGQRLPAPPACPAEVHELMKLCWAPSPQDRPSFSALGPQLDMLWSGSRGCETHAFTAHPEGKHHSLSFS
Tyrosine-protein kinase Lck, sequence (P06239 whole entry): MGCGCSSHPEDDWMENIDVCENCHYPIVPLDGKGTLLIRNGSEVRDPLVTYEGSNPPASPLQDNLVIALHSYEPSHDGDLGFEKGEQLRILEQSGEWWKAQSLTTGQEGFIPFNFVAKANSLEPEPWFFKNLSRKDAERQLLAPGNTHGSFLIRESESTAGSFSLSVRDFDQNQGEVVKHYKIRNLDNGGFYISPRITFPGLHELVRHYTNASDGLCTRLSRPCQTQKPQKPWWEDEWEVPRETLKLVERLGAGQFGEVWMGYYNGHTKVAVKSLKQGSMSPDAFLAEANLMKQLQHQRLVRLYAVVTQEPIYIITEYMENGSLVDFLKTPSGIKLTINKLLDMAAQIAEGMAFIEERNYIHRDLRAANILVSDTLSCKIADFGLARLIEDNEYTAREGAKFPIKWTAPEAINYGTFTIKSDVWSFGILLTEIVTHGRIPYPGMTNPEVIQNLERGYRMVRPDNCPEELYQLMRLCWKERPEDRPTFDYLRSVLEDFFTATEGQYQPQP
Inhibitor of nuclear factor kappa-B kinase subunit beta, sequence (O14920 whole entry, canonical isoform): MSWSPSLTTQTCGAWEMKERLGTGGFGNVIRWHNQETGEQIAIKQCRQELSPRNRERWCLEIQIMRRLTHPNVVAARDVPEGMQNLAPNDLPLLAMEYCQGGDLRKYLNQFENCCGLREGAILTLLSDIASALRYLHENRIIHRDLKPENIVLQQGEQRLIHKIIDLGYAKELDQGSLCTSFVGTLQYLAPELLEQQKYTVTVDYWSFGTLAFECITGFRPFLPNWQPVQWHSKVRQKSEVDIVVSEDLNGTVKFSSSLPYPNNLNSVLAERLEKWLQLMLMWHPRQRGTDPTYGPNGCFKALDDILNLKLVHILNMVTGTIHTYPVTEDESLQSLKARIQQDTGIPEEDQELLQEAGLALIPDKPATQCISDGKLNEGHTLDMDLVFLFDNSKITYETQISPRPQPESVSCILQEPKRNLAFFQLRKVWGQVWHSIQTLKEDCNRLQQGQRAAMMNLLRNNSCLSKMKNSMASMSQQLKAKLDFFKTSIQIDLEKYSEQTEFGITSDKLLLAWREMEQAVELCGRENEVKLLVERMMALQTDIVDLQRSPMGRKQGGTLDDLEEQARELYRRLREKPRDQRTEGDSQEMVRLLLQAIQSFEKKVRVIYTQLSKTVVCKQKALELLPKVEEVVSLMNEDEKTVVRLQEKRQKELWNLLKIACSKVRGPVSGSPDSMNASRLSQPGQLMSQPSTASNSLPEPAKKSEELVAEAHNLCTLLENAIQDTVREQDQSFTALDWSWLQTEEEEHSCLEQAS

Regarding `COc1ncc(-c2cc3c(c(NC(=O)CN4CCOCC4)c2)COC3)cc1NS(C)(=O)=O`, in data set [1], the solubility kinetic at 1 h turned out to be 185 µg/mL (≈ 400 µM). For the same compound, the half-life in data set [2] is 6.8 h. In addition, the IC50 was greater than 10 µM in data set [3], greater than 10 µM in data set [4], greater than 10 µM in data set [5] and 0.158 µM in data set [6].

The half-life is how long it takes for the measured level to halve. What is called IC50 is the midpoint of a concentration-inhibition curve.
